HCV NS3 hel inh – blocks Hepatitis C virus NS3 helicase unwinding. AID 1800. 290,000 tested, 0.56% active. NS3 helicase DNA unwinding, Cy5 molecular beacon fluorescence. inhibition, % at 10.9 µM;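 active = inhibition above the mean of all tested compounds plus 3 SD, set per campaign, cut at about 35% in these data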;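 note: 0% = DMSO wells and 100% = thioflavine S control wells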
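System: HCV NS3 helicase fragment; control set: DMSO and thioflavine S; technique: Cy5 fluorescence at 0 and 60 min, beacon hairpin quenching; reagent: beacon DNA duplex substrate plus ATP; replicates: singlicate; schedule: 1 h reaction at 25 °C, ATP-initiated; medium: MOPS buffer pH 6.5 with MgCl2, DTT, Tween20, BSA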
M18AAP inhibitor – PfM18AAP enzyme inhibition. recombinant PfM18AAP, H-Glu-NHMec fluorogenic cleavage. inhibition, % at 7.35 µM. 290,000 tested, 1.2% active;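 active = inhibition above the campaign mean inhibition over all tested compounds plus 3 SD, cut at about 28% in these data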;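 note: 0% = plate median of test compound wells and 100% = 2 mM ZnCl2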
ZTA counter – ZTA (EBV) inhibition in EBNA-1 counter-screen | P03206 | ZTA-DNA binding, fluorescence polarization | inhibition, % at 11 µM | 320,000 tested, 0.15% active; in the data active = inhibition above about 33%
Target sequence (P03206 whole entry, looked up): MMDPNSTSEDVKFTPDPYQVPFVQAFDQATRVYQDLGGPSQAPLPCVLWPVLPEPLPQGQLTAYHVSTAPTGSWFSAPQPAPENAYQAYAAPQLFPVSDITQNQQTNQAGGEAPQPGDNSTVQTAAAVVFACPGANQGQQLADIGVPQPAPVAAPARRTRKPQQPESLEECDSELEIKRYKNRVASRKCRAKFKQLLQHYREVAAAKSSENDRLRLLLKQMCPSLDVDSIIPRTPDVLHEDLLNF
EBNA-1 inhibitor – blocks EBNA-1 binding to DNA; AID 1950; EBNA-1 DNA binding, fluorescence polarization; inhibition, % at 14.8 µM; 300,000 tested, 0.34% active; in the data active = inhibition above about 28%
HCV core dimer – blocks dimerization of HCV core protein; TR-FRET GST/Flag-core106 dimerization, 1536-well; inhibition, % at 5 µM; 300,000 tested, 0.33% active; AID 1899;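 active = inhibition above the mean of all tested compounds plus 3 SD, set per screening campaign, cut at about 45% in these data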
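Material: Tagged HCV core106 pair (GST and Flag) | Amount: GST-core106 13.5 nM, Flag-core106 17 nM | Medium: KF-containing HEPES buffer, pH 7.45, DTT, CHAPS, BSA | Reagent: Eu donor and XL665 acceptor anti-tag antibodies | Schedule: 4 h at 22.5 °C | Technique: Time-resolved FRET, ex 340 nm, em 617 and 671 nm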
ALR inh – blocks human ALR sulfhydryl oxidase activity. P55789. 290,000 tested, 3.8% active. purified ALR, DTT oxidation, H2O2 HRP-luminol luminescence. inhibition, % (concentration not given with the values). AID 485317;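 active = mean replicate inhibition above about 79%, with every replicate also reaching it, limit read from the data; inconclusive = only one of the two criteria met; inactive = mean below limit and not every replicate reaching it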
Target sequence (P55789 whole entry, looked up): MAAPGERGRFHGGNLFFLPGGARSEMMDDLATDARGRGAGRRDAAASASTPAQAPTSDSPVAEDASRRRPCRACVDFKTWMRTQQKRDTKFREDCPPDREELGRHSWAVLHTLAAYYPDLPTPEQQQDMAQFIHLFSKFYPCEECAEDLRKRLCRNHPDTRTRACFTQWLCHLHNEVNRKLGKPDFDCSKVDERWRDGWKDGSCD
Starred values were filed as active, the others as inactive; ? = inconclusive; · = no result given. Compounds with a hit are over-represented: about 5.2% of the library has one in this group of screens.

SMILES	HCV NS3 hel inh	M18AAP inhibitor	ZTA counter	EBNA-1 inhibitor	HCV core dimer	ALR inh
O=S(=O)(c1cnc[nH]1)N1CCN(C(c2ccc(F)cc2)c2ccc(F)cc2)CC1	-5	1	-5	-13	-2	-2
CC(C)(CNC(=O)c1ccc(NS(=O)(=O)c2ccc(F)c(F)c2)cc1)N1CCOCC1	·	·	-12	-2	-5	-4
Cc1ccc(C(=O)NNC(=S)Nc2cccc(Cl)c2Cl)cc1[N+](=O)[O-]	5	-2	6	5	4	97*
O=C(CCN1CCN(Cc2ccccc2)CC1)NNC(=O)Nc1cccc(C(F)(F)F)c1	-18	-7	5	8	0	-19
CCOc1ccc2nc(NCCCNC(=O)c3cc(OC)c(OC)c(OC)c3)c(C#N)cc2c1	-13	-6	1	-2	2	·
COc1ccc(CCNC(=O)COc2ncnc3ccccc23)cc1OC	-2	5	2	2	0	-1
COc1ccc(/C=N/NC(=O)c2ccn[nH]2)cc1CSc1ccccn1	5	8	-8	-3	-9	99*
CN1CCN(S(=O)(=O)c2cccc(C(=O)Oc3ccc(Br)cc3F)c2)CC1	-45	-16	0	0	8	24
Nc1cc(S(=O)(=O)Nc2ccccc2Cl)ccc1N1CCCC1	1	10	5	3	2	99*
O=C1CSC(c2cccnc2)N1c1cccc(Cl)c1 (stereo not given)	-2	1	4	1	1	99*
O=S(=O)(c1ccc(N2CCOCC2)c(Cl)c1)N1CCOCC1	-15	-4	-15	-7	-14	-4
N#Cc1ccc(OCC(=O)Nc2ccc3[nH]c(=O)[nH]c3c2)cc1	·	·	-1	-6	-3	23
O=C(NC(=S)NCc1ccncc1)c1ccccc1	-8	-1	8	15	4	94*
O=C(CSc1nc(CCC2CCCC2)nc2ccccc12)NCc1ccc2c(c1)OCO2	-9	1	-17	4	21	100*
Cn1c2ccccc2c2cc(C(=O)N3CCN(CCO)CC3)sc21	3	4	1	2	0	99*
CCOc1ccc(Cn2c(C)nc([N+](=O)[O-])c2SCC(O)CCl)cc1[N+](=O)[O-] (stereo not given)	1	2	-11	-4	-2	1
Cc1noc(/C=C/c2ccco2)c1S(=O)(=O)N1CCC(C(=O)N2CCc3ccccc3C2)CC1	16	0	-14	-4	48*	-10
CCOc1ccc(-c2cn[nH]c2N)cc1	-4	-4	-3	4	-7	54
CCOC(=O)CSc1nc2cc(C(=O)N3CCC(C(N)=O)CC3)ccc2c(=O)n1C1CCCCC1	2	-5	-3	-1	5	97*
CN(CCOc1ccc(Cl)cc1)C(=O)Cc1ccc(S(=O)(=O)N2CCOCC2)s1	·	·	-3	·	·	0
C=CCn1c(SCC(=O)c2ccc(CNC(C)=O)o2)nc2scc(C3CC3)c2c1=O	24	-4	6	7	48*	·
Cc1cccc(Cc2cnc(NC(=O)CN3C(=O)/C(=C/c4ccccc4)SC3=S)s2)c1	12	11	-2	-8	62*	-14
O=C(NCc1cc2ccccc2[nH]1)C1CCC(=O)N(CCCN2CCCC2=O)C1 (stereo not given)	-3	4	-7	6	-15	-3
COCCn1c(SCC(=O)Nc2cc(C)on2)nc2c(c1=O)SCC2	5	1	1	-12	-7	-4
CCOC(=O)c1c(C)c(C(=O)Nc2ccc(N(C)C)cc2)c(C)n1CC	11	-16	7	10	-12	99*
SMILES	HCV NS3 hel inh	M18AAP inhibitor	ZTA counter	EBNA-1 inhibitor	HCV core dimer	ALR inh
CC(=O)c1ccc(N2C(=NC(=O)CCC3CCCC3)SC3CS(=O)(=O)CC32)cc1 (stereo not given)	-4	2	1	4	13	-31
O=C1CN(C(=O)COC(=O)CCc2ccccc2O)c2ccccc2N1	·	·	·	·	·	25
COc1cc(/C=N\NC(=O)c2ccc(-c3ccccc3)cc2)cc(OC)c1O	-13	12	-4	-11	-2	96*
Cc1c(N2C(=O)c3ccc4c5c(ccc(c35)C2=O)CC4)c(=O)n(-c2ccccc2)n1C	15	4	-16	1	82*	-20
NS(=O)(=O)c1ccc(N/N=C/C=C/c2ccccc2[N+](=O)[O-])cc1	-8	15	9	-8	-11	30
COc1ccccc1N1CCN(C(=O)c2cc(=O)c3ccc(C)cc3o2)CC1	-6	-8	-7	-1	9	99*
Cc1ccccc1C(=O)N1CCC(C(=O)Nc2cc(C(F)(F)F)ccc2N2CCCC2)CC1	·	·	-3	9	-20	0
COc1ccc(NC(=O)CSCC(=O)NCCc2ccccn2)cc1	-1	-5	1	-4	9	98*
O=[n+]1cc(-c2cc3ccccc3o2)n([O-])c2c1CCCC2	·	·	-1	7	-3	98*
CC(C)c1ccc(C(O)P(=O)(OC2CCCCC2)OC2CCCCC2)cc1 (stereo not given)	3	-1	-7	-15	4	-3
O=c1c(O)c(-c2cc(O)c(O)c(O)c2)oc2cc(O)cc(O)c12	·	·	-5	7	-68	99*
CCN=c1scc(-c2ccc3c(c2)NC(=O)CO3)n1N=C1CCCC1	1	12	-10	-3	15	91*
CCn1nc(C)c(CN2CCC(n3nccc3NC(=O)Cc3ccccc3)CC2)c1C	8	-12	-1	8	13	-3
CCOc1cc(/C=N\NC(=O)c2c(C)nc3ccccn23)ccc1O	-3	5	6	0	0	89*
COc1cccc(Cl)c1NC(=O)N1CCc2c([nH]c3ccccc23)C1C(F)(F)F (stereo not given)	-16	-3	-2	6	0	-8
CCN(Cc1ccc2c(c1)OCCO2)C(=O)CSc1nc(C)nc2sc(C)c(C)c12	·	·	5	·	·	11
Cc1noc(C(=O)N2CCN(c3ccc(F)cc3)CC2)c1Cl	-1	1	2	2	1	38
O=S(=O)(c1cccs1)n1nnc2ccccc21	5	6	-1	0	-3	-4
CC(=O)Nc1ccc(-c2csc(NCc3ccccc3)n2)cc1	-19	-5	-5	-6	-4	13
Cc1cc(NC(=O)CSc2cn(CC(=O)N(C(C)C)C(C)C)c3ccccc23)no1	2	2	-6	-3	0	98*
COc1ccc(NC2c3ncccc3C(=O)N2Cc2cccs2)cc1 (stereo not given)	-6	6	-18	-2	-11	96*
CCN(CC)S(=O)(=O)c1cccc(C(=O)N/N=C/c2cc(OC)c(O)c(OC)c2)c1	-4	11	-12	6	-20	99*
CCOc1ccc(-n2nnc3c(=O)n(CC(=O)N4CCCc5ccccc54)cnc32)cc1	3	4	4	6	10	20
COC(=O)c1c(N2C(=O)Nc3ccccc3N2O)sc(C)c1C	-4	9	2	10	-1	6
COc1ccc(-c2[nH]c(-c3ccc(Cl)cc3)nc2SCC(=O)Nc2nccs2)cc1	1	-4	11	5	10	94*
CC(C)/C(=N\NS(=O)(=O)c1ccc(Br)cc1)c1cccs1	-4	-4	2	-12	1	80*
CCC(C)N=C1Sc2nc3ccc(C)cc3cc2CN1CCOC (stereo not given)	34	9	8	-14	4	32
c1ccc(N2CCN(c3ccccc3)C2c2cccs2)cc1	-2	0	2	6	0	99*

Screening results as filed in PubChem BioAssay.
